The record followed here is ChEMBL document CHEMBL4373651, “Indole compounds with N-ethyl morpholine moieties as CB2 receptor agonists for anti-inflammatory management of pain: synthesis and biological evaluation” (Medchemcomm, 2019).

Structures are written as SMILES. The source made the active and inactive calls.

For one assay, the target named is Cannabinoid receptor 1 (Homo sapiens, UniProt P21554). In words: Agonist activity at human CB1 receptor expressed in CHO cells coexpressing Galpha16 assessed as reduction in forsklin-induced cAMP production incubated for 30 mins by cAMP Hunter assay based […] analysis. The settings on record: read-out: EC50. Format: cell-based. In a few lines: (§1)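 CHO cells expressing human CB1 or CB2 with Gα16, seeded overnight at 37 °C. Test compounds in stimulation buffer with 1 mM IBMX, 0.25% BSA and forskolin, 30 min at 37 °C. Cells lysed, cAMP read by enzyme fragment complementation chemiluminescence kit. Triplicate per dilution. Efficacy relative to CP-55940 reference run twice per plate. EC50 from means.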
Cannabinoid receptor 1, sequence (P21554 whole entry, the tested form may be a part): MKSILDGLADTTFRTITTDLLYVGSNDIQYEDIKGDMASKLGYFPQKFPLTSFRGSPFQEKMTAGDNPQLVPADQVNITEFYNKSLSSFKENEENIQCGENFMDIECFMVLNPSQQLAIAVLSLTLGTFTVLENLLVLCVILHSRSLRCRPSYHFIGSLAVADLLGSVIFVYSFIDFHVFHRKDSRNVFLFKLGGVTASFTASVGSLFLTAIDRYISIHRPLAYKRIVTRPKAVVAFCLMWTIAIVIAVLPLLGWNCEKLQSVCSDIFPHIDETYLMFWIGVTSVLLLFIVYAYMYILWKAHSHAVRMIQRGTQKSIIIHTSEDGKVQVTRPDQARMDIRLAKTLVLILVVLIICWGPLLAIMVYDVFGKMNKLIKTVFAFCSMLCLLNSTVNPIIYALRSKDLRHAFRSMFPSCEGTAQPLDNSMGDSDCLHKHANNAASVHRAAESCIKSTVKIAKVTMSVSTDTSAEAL
(Cyclic AMP is a second messenger, typically raised through Gs and lowered through Gi signalling.)

A further assay has as its target Cannabinoid receptor 2 (Homo sapiens, UniProt P34972). In words: Agonist activity at human CB2 receptor expressed in CHO cells coexpressing Galpha16 assessed as reduction in forsklin-induced cAMP production incubated for 30 mins by cAMP Hunter assay based […] analysis. The settings on record: read-out: EC50. Format: functional, cell-based. In a few lines:
as §1

In assay [1] the test system is Rattus norvegicus. In words: Antiinflammatory hyperalgesic activity against complete freund's adjuvant-induced mechanical hyperalgesic Sprague-Dawley rat model assessed as increase in paw withdraw latency at 0.0025 to 10 mg/kg, ip pretreated with CFA for 24 hrs followed by compound administration and measured at 1 hr to 12 hrs by analgesiometer analysis. The assay is classed as functional, organism-based. In a few lines: (§2)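 Male Sprague-Dawley rats, 180–200 g. Baseline mechanical paw withdrawal threshold taken with analgesiometer pressure on left hind paw, cut-off 250 g, endpoint complete withdrawal. Intraplantar 50% CFA (50 µL in 0.9% saline) under isoflurane. At 24 h, pre-drug threshold, then single i.p. dose of 0.0025–10 mg kg-1, antagonist combination or vehicle (2 mL kg-1). Thresholds read 1–24 h after dosing. % reversal = (post − pre)/(baseline − pre) × 100.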

In assay [2] the test system is Rattus norvegicus. In words: Antiinflammatory hyperalgesic activity against complete freund's adjuvant-induced mechanical hyperalgesic Sprague-Dawley rat model assessed as paw withdraw latency at 0.0025 to 10 mg/kg, ip pretreated with CFA for 24 hrs followed by compound administration and measured at 24 hrs by analgesiometer analysis. The assay is classed as functional, organism-based. In a few lines: as §2

The test system of assay [3] is Rattus norvegicus. In words: Antiinflammatory hyperalgesic activity against ip dosed complete freund's adjuvant-induced mechanical hyperalgesic Sprague-Dawley rat model assessed as increase in […] pretreated with CFA for 24 hrs followed by compound administration and measured at 1 hr by analgesiometer analysis. Format: functional. In a few lines:
as §2

Assay [4] has as its system Rattus norvegicus. Kind of assay: Antiinflammatory hyperalgesic activity against complete freund's adjuvant-induced mechanical hyperalgesic Sprague-Dawley rat model assessed as increase in paw withdraw latency at 10 mg/kg, ip pretreated with CFA for 24 hrs followed by compound and 0.5 mg/kg CB1 receptor antagonist, AM281 administration by analgesiometer analysis. Format: functional, organism-based. In a few lines:
as §2

The subject of assay [5] is Rattus norvegicus. Kind of assay: Antiinflammatory hyperalgesic activity against complete freund's adjuvant-induced mechanical hyperalgesic Sprague-Dawley rat model assessed as paw withdraw latency at 10 mg/kg, ip pretreated with CFA for 24 hrs followed by compound and 1 mg/kg CB2 receptor antagonist, SR144528 administration by analgesiometer analysis. The assay is classed as functional, organism-based. The essentials: as §2

The subject of assay [6] is Rattus norvegicus. In words: Antiinflammatory hyperalgesic activity against complete freund's adjuvant-induced mechanical hyperalgesic Sprague-Dawley rat model assessed as decrease in IL-1 beta production in paw skin at 10 mg/kg, ip pretreated with CFA for 24 hrs followed by compound administration and measured after 1 hr by ELISA relative to control. The assay is classed as functional. In a few lines:
(§3)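 Male Sprague-Dawley rats, 180–200 g, isoflurane anaesthesia. Left hind paw given intraplantar 50% CFA (50 µL in 0.9% saline), or saline. At 24 h, single i.p. dose of drug, antagonist, combination or vehicle (2 mL kg-1). 1 h after dosing, paw skin taken and homogenised in ice-cold buffer with protease inhibitor, then centrifuged. IL-1β, IL-6 and TNF-α in supernatant by ELISA. n = 6, one-way ANOVA with Tukey test.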
Background: ELISA stands for enzyme-linked immunosorbent assay.

Assay [7] deals with Rattus norvegicus. Kind of assay: Antiinflammatory hyperalgesic activity against complete freund's adjuvant-induced mechanical hyperalgesic Sprague-Dawley rat model assessed as decrease in IL-6 production in paw skin at 10 mg/kg, ip pretreated with CFA for 24 hrs followed by compound administration and measured after 1 hr by ELISA relative to control. The assay is classed as functional. In a few lines: as §3

Assay [8] deals with Rattus norvegicus. In words: Antiinflammatory hyperalgesic activity against complete freund's adjuvant-induced mechanical hyperalgesic Sprague-Dawley rat model assessed as decrease in TNF alpha production in paw skin at 10 mg/kg, ip pretreated with CFA for 24 hrs followed by compound administration and measured after 1 hr by ELISA relative to control. The assay is classed as functional. The essentials:
as §3

For assay [9], the system named is Rattus norvegicus. In words: Antiinflammatory hyperalgesic activity against complete freund's adjuvant-induced mechanical hyperalgesic Sprague-Dawley rat model assessed as decrease in IL-1 beta production in paw skin at 10 mg/kg, ip pretreated with CFA for 24 hrs followed by compound and 0.5 mg/kg CB1 receptor antagonist, AM281 administration and measured after 1 hr by ELISA. The assay is classed as functional, organism-based. The essentials: as §3

Assay [10] has as its system Rattus norvegicus. In words: Antiinflammatory hyperalgesic activity against complete freund's adjuvant-induced mechanical hyperalgesic Sprague-Dawley rat model assessed as decrease in IL-6 production in paw skin at 10 mg/kg, ip pretreated with CFA for 24 hrs followed by compound and 0.5 mg/kg CB1 receptor antagonist, AM281 administration and measured after 1 hr by ELISA. Format: functional, organism-based. In a few lines:
as §3

Assay [11] deals with Rattus norvegicus. In words: Antiinflammatory hyperalgesic activity against complete freund's adjuvant-induced mechanical hyperalgesic Sprague-Dawley rat model assessed as decrease in TNF-alpha production in paw skin at 10 mg/kg, ip pretreated with CFA for 24 hrs followed by compound and 0.5 mg/kg CB1 receptor antagonist, AM281 administration and measured after 1 hr by ELISA. Format: functional, organism-based. The essentials: as §3

In assay [12] the test system is Rattus norvegicus. Kind of assay: Antiinflammatory hyperalgesic activity against complete freund's adjuvant-induced mechanical hyperalgesic Sprague-Dawley rat model assessed as reduction in IL-1 beta production in paw skin at 10 mg/kg, ip pretreated with CFA for 24 hrs followed by compound and 1 mg/kg CB2 receptor antagonist, SR144528 administration and measured after 1 hr by ELISA. The assay is classed as functional, organism-based. In a few lines: as §3

Assay [13] deals with Rattus norvegicus. In words: Antiinflammatory hyperalgesic activity against complete freund's adjuvant-induced mechanical hyperalgesic Sprague-Dawley rat model assessed as reduction in IL-6 production in paw skin at 10 mg/kg, ip pretreated with CFA for 24 hrs followed by compound and 1 mg/kg CB2 receptor antagonist, SR144528 administration and measured after 1 hr by ELISA. The assay is classed as functional, organism-based. The essentials: as §3

Assay [14] relates to Rattus norvegicus. Kind of assay: Antiinflammatory hyperalgesic activity against complete freund's adjuvant-induced mechanical hyperalgesic Sprague-Dawley rat model assessed as reduction in TNF-alpha production in paw skin at 10 mg/kg, ip pretreated with CFA for 24 hrs followed by compound and 1 mg/kg CB2 receptor antagonist, SR144528 administration and measured after 1 hr by ELISA. The assay is classed as functional, organism-based. The essentials: as §3

The nature of assay [15]: Selectivity ratio of EC50 for human CB1 receptor expressed in CHO cells coexpressing Galpha16 to EC50 for human CB2 receptor expressed in CHO cells coexpressing Galpha16. The essentials:
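Ratio of EC50 values from the CB1 and CB2 cAMP assays in CHO-Gα16 cells: 30 min compound exposure at 37 °C with 1 mM IBMX and forskolin, chemiluminescent cAMP read-out, triplicates.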

Assay [16] concerns Rattus norvegicus. Kind of assay: Antiinflammatory hyperalgesic activity against ip dosed complete freund's adjuvant-induced mechanical hyperalgesic Sprague-Dawley rat model assessed as decrease in IL-1 beta production in paw skin pretreated with CFA for 24 hrs followed by compound administration and measured after 1 hr by ELISA. The assay is classed as functional, organism-based. The essentials:
as §3

The test system of assay [17] is Rattus norvegicus. Kind of assay: Antiinflammatory hyperalgesic activity against ip dosed complete freund's adjuvant-induced mechanical hyperalgesic Sprague-Dawley rat model assessed as decrease in IL-6 production in paw skin pretreated with CFA for 24 hrs followed by compound administration and measured after 1 hr by ELISA. The assay is classed as functional, organism-based. In a few lines:
as §3

In assay [18] the test system is Rattus norvegicus. In words: Antiinflammatory hyperalgesic activity against ip dosed complete freund's adjuvant-induced mechanical hyperalgesic Sprague-Dawley rat model assessed as decrease in TNF-alpha production in paw skin pretreated with CFA for 24 hrs followed by compound administration and measured after 1 hr by ELISA. The assay is classed as functional, organism-based. In a few lines: as §3

Assay [19] concerns Rattus norvegicus. In words: Antiinflammatory hyperalgesic activity against complete freund's adjuvant-induced mechanical hyperalgesic Sprague-Dawley rat model assessed as reduction in IL-1 beta production in paw skin at 0.1 mg/kg, ip pretreated with CFA for 24 hrs followed by compound administration and measured after 1 hr by ELISA. Format: functional, organism-based. The essentials:
as §3

Assay [20] has as its system Rattus norvegicus. Kind of assay: Antiinflammatory hyperalgesic activity against complete freund's adjuvant-induced mechanical hyperalgesic Sprague-Dawley rat model assessed as reduction in IL-6 production in paw skin at 0.1 mg/kg, ip pretreated with CFA for 24 hrs followed by compound administration and measured after 1 hr by ELISA. Format: functional, organism-based. In a few lines:
as §3

For assay [21], the system named is Rattus norvegicus. In words: Antiinflammatory hyperalgesic activity against complete freund's adjuvant-induced mechanical hyperalgesic Sprague-Dawley rat model assessed as reduction in TNF-alpha production in paw skin at 0.1 mg/kg, ip pretreated with CFA for 24 hrs followed by compound administration and measured after 1 hr by ELISA. Format: functional, organism-based. The essentials:
as §3

Assay [22] relates to Rattus norvegicus. Kind of assay: Antiinflammatory hyperalgesic activity against complete freund's adjuvant-induced mechanical hyperalgesic Sprague-Dawley rat model assessed as increase in paw withdraw latency at 10 mg/kg, ip pretreated with CFA for 24 hrs followed by compound administration and measured at 1 hr to 9 hrs by analgesiometer analysis. The assay is classed as functional, organism-based. In a few lines:
as §2

The subject of assay [23] is Rattus norvegicus. In words: Antiinflammatory hyperalgesic activity against complete freund's adjuvant-induced mechanical hyperalgesic Sprague-Dawley rat model assessed as paw withdraw latency at 10 mg/kg, ip pretreated with CFA for 24 hrs followed by compound administration and measured at 24 hrs by analgesiometer analysis. Format: functional, organism-based. The essentials: as §2

Cannabinoid receptor 2, sequence (P34972 whole entry): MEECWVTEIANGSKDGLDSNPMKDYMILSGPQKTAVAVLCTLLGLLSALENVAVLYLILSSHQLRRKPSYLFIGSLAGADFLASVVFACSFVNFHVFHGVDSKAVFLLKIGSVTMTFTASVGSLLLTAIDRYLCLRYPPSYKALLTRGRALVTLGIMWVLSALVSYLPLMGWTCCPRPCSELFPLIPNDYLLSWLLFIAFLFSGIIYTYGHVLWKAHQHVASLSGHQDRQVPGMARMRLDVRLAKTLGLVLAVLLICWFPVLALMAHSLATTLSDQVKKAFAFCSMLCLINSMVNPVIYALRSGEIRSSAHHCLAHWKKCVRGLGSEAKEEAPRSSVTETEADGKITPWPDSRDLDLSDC

As for `Cc1c(CCN2CCOCC2)c2cc(F)ccc2n1C(=O)c1cccc(Cl)c1Cl`, the concentration for a half-maximal effect (EC50) (in general, the midpoint of the concentration-response curve) was 29.2 µM at Cannabinoid receptor 1 and 0.0189 µM at Cannabinoid receptor 2. Also, the outcome in the assay with Rattus norvegicus [1] and in the assay on Rattus norvegicus [4] was Active. Besides, the result in the assay on Rattus norvegicus [2], in the assay on Rattus norvegicus [5], in the assay on Rattus norvegicus [12], in the assay with Rattus norvegicus [13], in the assay on Rattus norvegicus [14] and in the assay on Rattus norvegicus [19] was inactive. Further, the outcome with Rattus norvegicus [20] and in the assay with Rattus norvegicus [21] was inactive. For the same compound, the Activity entry with Rattus norvegicus [3] is “Dose-dependent effect”. Further, the ED50 (as a rule, the dose at which the effect has come halfway, by size or by number of responders) in the assay on Rattus norvegicus [3] was found to be 1.1 mg/kg. Besides, the results for the “fold change (FC)” value in the assay with Rattus norvegicus [6], with Rattus norvegicus [7] and in the assay with Rattus norvegicus [8] were 1.3, 1.9 and 1.1, respectively. The inhibition entry with Rattus norvegicus [9], with Rattus norvegicus [10] and in the assay with Rattus norvegicus [11] was “Active” in each case. Further, the “Ratio EC50” value in assay [15] is reported as over 1000. The inhibition entry with Rattus norvegicus [16], in the assay on Rattus norvegicus [17] and with Rattus norvegicus [18] was “Dose-dependent effect” each time.
As for `COc1ccc2c(c1)c(CCN1CCOCC1)c(C)n2C(=O)c1cccc(Cl)c1Cl`, the EC50 is 16.1 µM on Cannabinoid receptor 1 and 0.0507 µM at Cannabinoid receptor 2. Also, the outcome in the assay with Rattus norvegicus [22] was Active. Also, the outcome in the assay with Rattus norvegicus [23] was inactive. For the same compound, the “fold change (FC)” value came out at 1.4 in the assay with Rattus norvegicus [6], 2.5 in the assay with Rattus norvegicus [7] and 1.6 in the assay with Rattus norvegicus [8]. For the same compound, the “Ratio EC50” value in assay [15] was over 1000.
